Shown are actives, neighbours in structure and some others; about 1.9% of the full set was active somewhere.
TLR9-MyD88 block: inhibitors of TLR9-MyD88 association in cells, primary screen, cell-based, CHO, BLA complementation, fluorescence; Toll-like receptor 9 (Homo sapiens) + Myeloid differentiation primary response protein …; CCF4 FRET ratio; inhibition, % at 4.98 µM; 340,000 tested, 0.21% active; AID 504734, 2011;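 active = inhibition above the mean over all tested compounds plus 3 SD, cut at about 21% in these data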;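 note: 0% = DMSO only wells and 100% = clavulanate BLA inhibitor control wells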
NOD2-RIPK2 inh: NOD2-RIPK2 binding disruptors in cells, primary screen, fluorescence, CHO cells, BLA complementation; CCF4 ratio; inhibition, % at 4.98 µM; 360,000 tested, 0.38% active; AID 624267, 2012; in the data active = inhibition above about 21%;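 note: 0% = vehicle only and 100% = reference blocker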
MC4R antag cAMP: MC4R antagonists of cAMP signaling, primary screen, cell-based, TR-FRET, antagonist arm of biased-ligand search; Melanocortin receptor 4 (Homo sapiens), P32245; MC4R-expressing cells, MTII-stimulated cAMP, LANCE TR-FRET; inhibition, % at 6.5 µM; 360,000 tested, 0.48% active;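 active = inhibition above its plate's cutoff, the mean of tested wells on that plate plus 3 SD, cut at about 29% in these data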;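 note: 0% = Melanotan II alone and 100% = Melanotan II plus saturating MCL0020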
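System: U2OS cells stably expressing human melanocortin 4 receptor (MC4R). Reagent: Melanotan II challenge after compound preincubation. Doses: 6.5 µM. Times: 30-min compound, 1-h challenge, 1-h detection, room temperature. Measured by: TR-FRET with Eu-cAMP and labeled anti-cAMP, 671 nm. Replicates: singlicate.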
MC4R barr agon: MC4R agonists recruiting beta-arrestin, primary screen, cell-based, luminescence, agonist arm of biased-ligand search. Melanocortin receptor 4 (Homo sapiens), P32245. U2OS MC4R beta-arrestin complementation; percent of melanotan II response, DMSO zero. activation, % at 8.9 µM. 360,000 tested, 0.98% active. AID 540308, 2011;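 active = activation above a per-plate cutoff, the mean activation of sample wells on that plate plus 3 SD, cut at about 8% in these data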
TLR4 MyD88 comp: inhibitors of TLR4-MyD88 association in cells, primary screen, cell-based, HeLa CL3-4, BLA complementation, FRET ratio. Toll-like receptor 4 (Homo sapiens) + Myeloid differentiation primary response protein …. HeLa CL3-4 TLR4/MyD88 BLA complementation. inhibition, % at 8.4 µM. 200,000 tested, 0.18% active. AID 861, 2007; in the data active = inhibition above about 25%;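 note: 0% = vehicle and 100% = reference inhibitor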
NTR1 ag: agonists of human NTR1, primary screen, imaging, U2OS cells, beta-arrestin-GFP, high content. Neurotensin receptor type 1 (Homo sapiens), P30989. NTR1-U2OS beta-arrestin-GFP spot imaging, agonist mode. activation, % at 20 µM. 330,000 tested, 0.17% active. AID 493036, 2011;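 active = activation at or above 40% of the spot to cytoplasm intensity ratio, with at least 20 cells analyzed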;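 note: 0% = DMSO without peptide and 100% = 100 nM NTR1 peptide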
Target sequence (P30989 whole entry, looked up): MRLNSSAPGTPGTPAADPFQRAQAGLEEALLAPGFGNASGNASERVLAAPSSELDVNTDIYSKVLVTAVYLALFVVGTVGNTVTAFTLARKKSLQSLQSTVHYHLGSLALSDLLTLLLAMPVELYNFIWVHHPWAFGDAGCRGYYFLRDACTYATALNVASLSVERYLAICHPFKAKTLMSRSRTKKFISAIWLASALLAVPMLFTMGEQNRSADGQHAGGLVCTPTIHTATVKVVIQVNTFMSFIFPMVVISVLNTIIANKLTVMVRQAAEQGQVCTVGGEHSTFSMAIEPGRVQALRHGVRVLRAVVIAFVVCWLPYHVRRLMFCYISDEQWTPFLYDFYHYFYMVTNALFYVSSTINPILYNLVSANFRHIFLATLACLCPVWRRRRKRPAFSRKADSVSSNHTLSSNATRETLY
Numbers without * were called inactive; · = no result shown.

SMILES | TLR9-MyD88 block | NOD2-RIPK2 inh | MC4R antag cAMP | MC4R barr agon | TLR4 MyD88 comp | NTR1 ag
O=C(CNC(=O)N1CC(=O)Nc2ccccc21)Nc1cc(Cl)ccc1Cl | -6.0 | -1.8 | -9.1 | -2.5 | · | -1.1
CC(=O)Nc1ccc(NC(=O)C2CCN(C(=O)C3CC(=O)N(c4ccc(C)cc4)C3)CC2)cc1 (stereo not drawn) | -6.4 | -1.6 | 1.9 | -0.7 | · | -1.6
CCc1ccc(C(O)c2ncc(-c3ccc(C(F)(F)F)cc3)[nH]2)cc1 (stereo not drawn) | · | -4.1 | 15.4 | 9.2* | · | ·
CCOC(=O)c1c(NC(=S)Nc2ccc(C)cc2)sc2c1CCC2 | -2.2 | -0.5 | 3.9 | 3.3 | -7.8 | 16.3
Cc1onc(-c2ccccc2)c1C(=O)NCc1ccc2c(c1)OCO2 | -2.5 | -8.8 | 17.5 | -0.4 | 4.9 | 0.1
COc1cccc(C2c3c(-c4ccccc4O)n[nH]c3C(=O)N2Cc2ccco2)c1 (stereo not drawn) | -2.7 | -9.5 | 0.8 | -0.3 | · | 5.5
CC1(c2cccc(Br)c2)NC(=O)N(CC(=O)Nc2ccc3c(c2)OCO3)C1=O (stereo not drawn) | 3.3 | 3.5 | 1.0 | -1.7 | · | 4.2
O=C1[C@H](Cc2ccccc2)NCC=CC[C@H](c2ccc(Cl)cc2)N1Cc1ccccc1 | 1.1 | 15.2 | 11.9 | 8.6* | · | ·
CCN(CC)CCNc1nc(C(F)(F)F)nc2c1nnn2Cc1ccccc1 | 2.1 | 8.5 | -0.9 | 1.1 | · | -0.2
CC(C)(C)c1ccc(C(O)c2ncc(-c3ccccc3F)[nH]2)cc1 (stereo not drawn) | · | 1.0 | -0.1 | 8.2* | · | ·
COC(=O)c1ccc(SCC(=O)NC2CCCCC2)c([N+](=O)[O-])c1 | -8.7 | -9.3 | 8.7 | 1.7 | -4.4 | -0.8
CC1=C(C(=O)N(C)C)CC(CC(=O)NCCCCc2ccccc2)C(=O)N1Cc1ccccc1 (stereo not drawn) | -4.4 | -1.6 | 5.2 | 0.1 | · | ·
Cc1cc(C)c(S(=O)(=O)N2CCN(C(=O)c3ccccc3OCc3c(C)noc3C)CC2)c(C)c1 | -3.2 | 7.2 | 6.7 | -1.5 | · | ·
CCOC(=O)Cn1c(=NC(=O)c2cccs2)sc2cc(C(=O)OC)ccc21 | 0.2 | 0.5 | 4.1 | 1.3 | -9.5 | -1.1
CCCCCc1ccc(OCCOCCn2c[n+](C)c3ccccc32)c(CCCCC)c1 | -9.1 | -6.6 | -7.7 | 17.4* | 2.1 | ·
O=[N+]([O-])c1cc(Cl)ccc1Sc1cccc2cccnc12 | -5.4 | 2.9 | 4.7 | 8.8* | 10.0 | 2.2
Cc1cccc(C)c1NC(=O)c1cccc(COc2cc(Cl)ccc2Cl)c1 | -6.7 | -12.6 | -4.2 | 12.5* | -3.4 | 0.8
COc1cccc(/C=C/C(=O)NNC(=O)c2ccco2)c1OC | -10.1 | -1.1 | -0.6 | -1.6 | · | -2.2
CCOc1ccc(-n2nc(C(=O)NC3CCCCC3)c3ccccc3c2=O)cc1 | -14.1 | -2.2 | 7.3 | 0.0 | · | 1.5
CCCCCNC(=O)C(c1ccccc1F)n1c(=O)c(-c2ccco2)nc2ccccc21 (stereo not drawn) | · | 2.0 | · | · | · | ·
COc1cc(CNCc2ccccn2)ccc1OCc1ccc(Cl)cc1Cl | 3.0 | 17.3 | 29.8* | 9.2* | 8.9 | -1.0
Oc1[nH]c2ccccc2c1N=Nc1nc(Nc2ccccc2)nc(N2CCOCC2)n1 | 0.6 | 0.5 | 28.5* | 1.4 | · | 16.4
CC(=O)c1nn(-c2cccc(Br)c2)cc1C(=O)c1ccccc1 | -8.4 | 8.7 | 1.3 | 9.4* | 8.5 | 2.7
C=CCn1c(SCC(=O)Nc2nccs2)nnc1-c1cc2cccc(OC)c2o1 | 4.5 | 0.0 | 1.0 | 9.3* | -5.6 | 1.3
COc1cc(/C=N/NC(N)=S)cc(Br)c1OCc1ccccc1F | 0.1 | -0.8 | 12.6 | 10.5* | 3.4 | 39.0
CCN(CC)c1ccc2c(-c3ccc(S(=O)(=O)O)cc3S(=O)(=O)[O-])c3ccc(=[N+](CC)CC)cc-3oc2c1 | 2.7 | -2.1 | 50.3* | -3.8 | · | -3.4

Screens: PubChem BioAssay, several laboratories
